From ChEMBL document CHEMBL1155054, “Synthesis, biological evaluation and molecular modelling of N-heterocyclic dipeptide aldehydes as selective calpain inhibitors” (Bioorg Med Chem, 2008) come the findings set out here.

Active and inactive are the calls of the source. The rule behind the calls is not given here. Residues, ends and D or L forms follow the SMILES beside them. *: point of attachment. Cbz = O=C(OCc1ccccc1)*

A short description of test [1]: Inhibition of ovine CAPN2. Set-up: species or system Ovis aries. In short, it runs like this:
(§1)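 o-CAPN1 or o-CAPN2 partially purified from sheep lung by hydrophobic and ion-exchange chromatography, diluted in 20 mM MOPS, 2 mM EGTA, 2 mM EDTA, 0.5% β-mercaptoethanol pH 7.5. Substrate 0.0005% BODIPY-FL casein in 10 mM CaCl2; inhibitor in DMSO (2% total).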

A short description of test [2]: Inhibition of ovine CAPN1. Set-up: species or system Ovis aries. In short, it runs like this:
as §1

In test [3] the target is T1, Calpain-1 catalytic subunit (Sus scrofa, UniProt P35750).
T1 sequence (P35750 whole entry): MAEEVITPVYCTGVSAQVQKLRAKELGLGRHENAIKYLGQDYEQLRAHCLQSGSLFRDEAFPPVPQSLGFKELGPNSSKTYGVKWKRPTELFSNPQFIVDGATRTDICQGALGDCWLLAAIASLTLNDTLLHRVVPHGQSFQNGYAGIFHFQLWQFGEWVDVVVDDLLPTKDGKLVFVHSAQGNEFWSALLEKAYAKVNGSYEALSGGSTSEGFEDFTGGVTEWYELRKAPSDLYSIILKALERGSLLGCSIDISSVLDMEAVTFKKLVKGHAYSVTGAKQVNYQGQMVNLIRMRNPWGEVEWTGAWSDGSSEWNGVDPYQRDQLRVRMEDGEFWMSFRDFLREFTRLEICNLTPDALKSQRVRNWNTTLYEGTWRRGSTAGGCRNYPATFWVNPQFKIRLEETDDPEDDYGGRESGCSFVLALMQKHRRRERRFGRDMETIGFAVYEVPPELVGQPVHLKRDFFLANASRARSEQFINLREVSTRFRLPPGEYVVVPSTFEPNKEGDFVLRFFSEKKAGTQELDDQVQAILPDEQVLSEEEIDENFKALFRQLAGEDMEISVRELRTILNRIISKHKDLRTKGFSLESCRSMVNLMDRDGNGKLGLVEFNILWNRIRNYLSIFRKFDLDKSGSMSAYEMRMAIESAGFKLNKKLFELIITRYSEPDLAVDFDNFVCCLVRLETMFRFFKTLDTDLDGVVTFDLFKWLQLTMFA

Test [4] addresses T2, Calpain-2 catalytic subunit (Sus scrofa, UniProt P43367).
T2 sequence (P43367 whole entry): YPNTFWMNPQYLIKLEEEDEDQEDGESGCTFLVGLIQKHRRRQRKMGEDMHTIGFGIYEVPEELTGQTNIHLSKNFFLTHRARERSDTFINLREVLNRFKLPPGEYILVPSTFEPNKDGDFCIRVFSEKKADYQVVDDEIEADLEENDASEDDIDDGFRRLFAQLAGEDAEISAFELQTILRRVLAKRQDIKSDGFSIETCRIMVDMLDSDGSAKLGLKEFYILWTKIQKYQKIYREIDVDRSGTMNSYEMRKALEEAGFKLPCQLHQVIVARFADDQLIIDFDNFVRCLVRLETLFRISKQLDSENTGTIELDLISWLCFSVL
The test can be described thus: Inhibition of pig CAPN2.

Test [5] has as its target T3, Calpain-2 catalytic subunit (Homo sapiens, UniProt P17655).
T3 sequence (P17655 whole entry): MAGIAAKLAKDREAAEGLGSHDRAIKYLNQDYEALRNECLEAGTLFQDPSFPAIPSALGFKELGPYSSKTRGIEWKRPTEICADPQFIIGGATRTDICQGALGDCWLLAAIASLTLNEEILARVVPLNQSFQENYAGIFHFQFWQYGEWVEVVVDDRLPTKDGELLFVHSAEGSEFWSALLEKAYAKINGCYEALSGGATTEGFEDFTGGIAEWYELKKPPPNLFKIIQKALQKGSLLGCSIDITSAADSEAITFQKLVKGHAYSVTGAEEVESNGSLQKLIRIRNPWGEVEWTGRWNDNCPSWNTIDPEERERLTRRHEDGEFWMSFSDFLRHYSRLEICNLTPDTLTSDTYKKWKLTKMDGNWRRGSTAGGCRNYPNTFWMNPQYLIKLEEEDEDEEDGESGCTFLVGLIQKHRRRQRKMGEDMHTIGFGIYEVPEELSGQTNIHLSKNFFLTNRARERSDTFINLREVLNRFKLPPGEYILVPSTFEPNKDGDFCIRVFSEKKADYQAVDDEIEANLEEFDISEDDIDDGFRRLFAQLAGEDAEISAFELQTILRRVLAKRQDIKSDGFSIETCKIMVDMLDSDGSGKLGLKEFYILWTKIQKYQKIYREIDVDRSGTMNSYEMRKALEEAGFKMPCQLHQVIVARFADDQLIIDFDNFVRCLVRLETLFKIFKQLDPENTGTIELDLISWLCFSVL
As to the kind of experiment: Inhibition of human CAPN2.

Another test has as its system Lens of camera-type eye. The test can be described thus: Protection against calcium-induced cataract in ovine lens assessed as reduction in loss of transparency at 10 uM after 44 hrs relative to control. It counts as functional, tissue-based. To be noted: Ovis aries.

For the compound `Cc1ccc(C(=O)N[C@H](C(=O)N[C@H](C=O)CC(C)C)C(C)C)[nH]1`, the results for the IC50 in test [1] and in test [2] were 110 nM and 340 nM, respectively.
On to `CC(C)C[C@@H](C=O)NC(=O)[C@@H](NC(=O)c1cccs1)C(C)C`, for which the IC50 in test [1] amounted to 100 nM; in test [2], 680 nM.
In the case of `CC(C)C[C@@H](C=O)NC(=O)[C@@H](NS(=O)(=O)c1ccc(F)cc1)C(C)C`, the figures for the IC50 in test [3] and in test [4] were 7.5 nM and 78 nM, respectively.
Regarding `CC(C)C[C@@H](C=O)NC(=O)[C@@H](NC(=O)c1ccc(C=O)n1C)C(C)C`, the IC50 in test [1] and in test [2] was 150 nM throughout.
In test [5], `CC(C)[C@H](NC(=O)OCc1ccccc1)C(=O)N[C@H](C=O)Cc1ccccc1` (Cbz-Val-Phe-aldehyde) registered an IC50 of 350 nM.
For the compound `CC(C)C[C@@H](C=O)NC(=O)[C@@H](NC(=O)c1ccc(C=O)[nH]1)C(C)C`, the outcome with Lens of camera-type eye was Active. For the same compound, the IC50 came to 25 nM in test [1] and 290 nM in test [2].
Consider `CC(C)C[C@@H](C=O)NC(=O)[C@@H](NC(=O)c1ccco1)C(C)C`, for which the IC50 in test [1] was found to be 135 nM; in test [2], 790 nM.
Turning to `CC(C)C[C@@H](C=O)NC(=O)[C@@H](NC(=O)c1ccc(C=O)o1)C(C)C`, the IC50 in test [1] turned out to be 100 nM; in test [2], 960 nM.
Take `CC(C)C[C@@H](C=O)NC(=O)[C@@H](NC(=O)c1ccc(C=O)s1)C(C)C`: the IC50 in test [1] amounted to 85 nM; in test [2], 440 nM.
For `CC(C)C[C@@H](C=O)NC(=O)[C@@H](NC(=O)c1ccc[nH]1)C(C)C`, the values for the IC50 in test [1] and in test [2] were 315 nM and 650 nM, respectively.
The matching figures for `COC(=O)c1ccc(C(=O)N[C@H](C(=O)N[C@H](C=O)CC(C)C)C(C)C)[nH]1`: 140 nM and 290 nM.
Regarding `CC(C)C[C@@H](C=O)NC(=O)[C@@H](NC(=O)c1cc(C=O)c[nH]1)C(C)C`, the IC50 was 100 nM in test [1] and 530 nM in test [2].

By IC50 is commonly meant the point on the concentration scale where inhibition reaches its midpoint. Read a high IC50 as lower potency.
